# How the values were obtained:
# Digitaria sanguinalis [1] = assay: Herbicidal activity against Digitaria sanguinalis (hairy crabgrass) assessed as inhibition of fresh weed plant weights at 600 g ai/ha using pre-emergence treatment protocol under greenhouse conditions relative to untreated control; format: functional
# In short: (§1)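 Pre-emergence test in plastic pots kept in a greenhouse at 22-25 °C. Fresh weight of aerial plant parts was measured 20 days later, and percent inhibition calculated relative to water-sprayed controls. Metolachlor served as the positive control. Three replicates were run per concentration.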
# Portulaca oleracea [2] = assay: Herbicidal activity against Portulaca oleracea assessed as inhibition of root growth at […] measured 7 days post treatment; format: functional; set-up: dose or concentration left out as unconfirmed; conditions: 168 h, read-out: GI
# Echinochloa crus-galli [3] = assay: Herbicidal activity against Echinochloa crus-galli (barnyard grass) assessed as inhibition of fresh weed plant weights at 600 g ai/ha using pre-emergence treatment protocol under greenhouse conditions relative to untreated control; format: functional; in short: as §1
# Echinochloa crus-galli [4] = assay: Herbicidal activity against Echinochloa crus-galli (barnyard grass) assessed as inhibition of root growth at […] measured 7 days post treatment; format: functional; set-up: dose or concentration left out as unconfirmed; conditions: 168 h, read-out: GI
# Echinochloa crus-galli [5] = assay: Herbicidal activity against Echinochloa crus-galli (barnyard grass) assessed as inhibition of shoot growth at […] measured 7 days post treatment; format: functional; set-up: dose or concentration left out as unconfirmed; conditions: 168 h, read-out: GI
# Portulaca oleracea [6] = assay: Herbicidal activity against Portulaca oleracea assessed as inhibition of shoot growth at […] measured 7 days post treatment; format: functional; conditions: 168 h, read-out: GI
# In short: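 Petri-dish agar assay. A 10 g/L stock of compound in acetone was mixed into molten agar; the untreated control was agar without compound. Seeds were placed on the agar surface and the cups were covered with glass lids. Incubation was 25 ± 1 °C, 50-55% RH, 12 h light/12 h dark, for 7 days. Root and shoot lengths were measured and growth inhibition calculated against the control, in three replicates.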
# Zea mays [7] = assay: Toxicity against Zea mays var. SHEN DAN 17 (maize) assessed induction of crop injury at 1404 g ai/ha using pre-emergence treatment protocol under field trials conditions measured 30 days post soil treatment; format: organism-based; conditions: in vivo, other, 720 h
# Convolvulus arvensis = assay: Herbicidal activity against Convolvulus arvensis assessed as inhibition of fresh weed plant weights at 1404 g ai/ha using pre-emergence treatment protocol under field trials conditions measured 30 days post soil treatment relative to untreated control; format: functional; conditions: 720 h
# Portulaca oleracea [8] = assay: Herbicidal activity against Portulaca oleracea assessed as inhibition of fresh weed plant weights at 1404 g ai/ha using pre-emergence treatment protocol under field trials conditions measured 30 days post soil treatment relative to untreated control; format: functional; conditions: 720 h
# Eleusine indica [9] = assay: Herbicidal activity against Eleusine indica assessed as inhibition of fresh weed plant weights at 1404 g ai/ha using pre-emergence treatment protocol under field trials conditions measured 30 days post soil treatment relative to untreated control; format: functional; conditions: 720 h
# Echinochloa crus-galli [10] = assay: Herbicidal activity against Echinochloa crus-galli (barnyard grass) assessed as inhibition of fresh weed plant weights at 1404 g ai/ha using pre-emergence treatment protocol under field trials conditions measured 30 days post soil treatment relative to untreated control; format: functional; conditions: 720 h
# Digitaria sanguinalis [11] = assay: Herbicidal activity against Digitaria sanguinalis (hairy crabgrass) assessed as inhibition of fresh weed plant weights at 1404 g ai/ha using pre-emergence treatment protocol under field trials conditions measured 30 days post soil treatment relative to untreated control; format: functional; conditions: 720 h
# Zea mays [12] = assay: Toxicity against Zea mays var. SHEN DAN 17 (maize) assessed as inhibition of fresh weed plant weights at 600 g ai/ha using pre-emergence treatment protocol under greenhouse conditions relative to untreated control; format: organism-based; conditions: in vivo, other; in short: as §1
# Zea mays [13] = assay: Toxicity against Zea mays var. SHEN DAN 17 (maize) assessed as inhibition of fresh weed plant weights at 300 g ai/ha using pre-emergence treatment protocol under greenhouse conditions relative to untreated control; format: organism-based; conditions: in vivo, other; in short: as §1
# Portulaca oleracea [14] = assay: Herbicidal activity against Portulaca oleracea assessed as inhibition of fresh weed plant weights at 600 g ai/ha using pre-emergence treatment protocol under greenhouse conditions relative to untreated control; format: functional; in short: as §1
# Portulaca oleracea [15] = assay: Herbicidal activity against Portulaca oleracea assessed as inhibition of fresh weed plant weights at 300 g ai/ha using pre-emergence treatment protocol under greenhouse conditions relative to untreated control; format: functional; in short: as §1
# Portulaca oleracea [16] = assay: Herbicidal activity against Portulaca oleracea assessed as inhibition of fresh weed plant weights at 150 g ai/ha using pre-emergence treatment protocol under greenhouse conditions relative to untreated control; format: functional; in short: as §1
# Echinochloa crus-galli [17] = assay: Herbicidal activity against Echinochloa crus-galli (barnyard grass) assessed as inhibition of fresh weed plant weights at 300 g ai/ha using pre-emergence treatment protocol under greenhouse conditions relative to untreated control; format: functional; in short: as §1
# Echinochloa crus-galli [18] = assay: Herbicidal activity against Echinochloa crus-galli (barnyard grass) assessed as inhibition of fresh weed plant weights at 150 g ai/ha using pre-emergence treatment protocol under greenhouse conditions relative to untreated control; format: functional; in short: as §1
# Digitaria sanguinalis [19] = assay: Herbicidal activity against Digitaria sanguinalis (hairy crabgrass) assessed as inhibition of fresh weed plant weights at 300 g ai/ha using pre-emergence treatment protocol under greenhouse conditions relative to untreated control; format: functional; in short: as §1
# Digitaria sanguinalis [20] = assay: Herbicidal activity against Digitaria sanguinalis (hairy crabgrass) assessed as inhibition of fresh weed plant weights at 150 g ai/ha using pre-emergence treatment protocol under greenhouse conditions relative to untreated control; format: functional; in short: as §1
# Eleusine indica [21] = assay: Herbicidal activity against Eleusine indica assessed as inhibition of fresh weed plant weights at 600 g ai/ha using pre-emergence treatment protocol under greenhouse conditions relative to untreated control; format: functional; in short: as §1
# Eleusine indica [22] = assay: Herbicidal activity against Eleusine indica assessed as inhibition of fresh weed plant weights at 300 g ai/ha using pre-emergence treatment protocol under greenhouse conditions relative to untreated control; format: functional; in short: as §1
# Eleusine indica [23] = assay: Herbicidal activity against Eleusine indica assessed as inhibition of fresh weed plant weights at 150 g ai/ha using pre-emergence treatment protocol under greenhouse conditions relative to untreated control; format: functional; in short: as §1
# [24] = tested on: Brassica rapa subsp. oleifera; assay: Toxicity against Brassica rapa subsp. oleifera var. JING GUAN 1 assessed as inhibition of fresh weed plant weights at 600 g ai/ha using pre-emergence treatment protocol under greenhouse conditions relative to untreated control; format: organism-based; conditions: in vivo, other; in short: as §1
# [25] = tested on: Brassica rapa subsp. oleifera; assay: Toxicity against Brassica rapa subsp. oleifera var. JING GUAN 1 assessed as inhibition of fresh weed plant weights at 300 g ai/ha using pre-emergence treatment protocol under greenhouse conditions relative to untreated control; format: organism-based; conditions: in vivo, other; in short: as §1
# [26] = tested on: Brassica rapa subsp. oleifera; assay: Toxicity against Brassica rapa subsp. oleifera var. JING GUAN 1 assessed as inhibition of fresh weed plant weights at 150 g ai/ha using pre-emergence treatment protocol under greenhouse conditions relative to untreated control; format: organism-based; conditions: in vivo, other; in short: as §1
smiles,measurement,setting,value
Cc1nn(CC(F)(F)F)c(CS(=O)(=O)C2=NOC(C)(C)C2)c1Br,inhibition at 600 g/ha,Digitaria sanguinalis [1],79%
same,inhibition of growth,Portulaca oleracea [2],80%
same,inhibition at 600 g/ha,Echinochloa crus-galli [3],100%
same,inhibition of growth,Echinochloa crus-galli [4],74%
same,inhibition of growth,Echinochloa crus-galli [5],81%
same,inhibition of growth at 100000 µg/mL,Portulaca oleracea [6],62%
Cc1nn(CC(F)(F)F)c(CS(=O)(=O)C2=NOC(C)(C)C2)c1I,inhibition at 600 g/ha,Digitaria sanguinalis [1],90%
same,inhibition of growth,Portulaca oleracea [2],75%
same,inhibition at 600 g/ha,Echinochloa crus-galli [3],100%
same,inhibition of growth,Echinochloa crus-galli [4],63%
same,inhibition of growth,Echinochloa crus-galli [5],84%
same,inhibition of growth at 100000 µg/mL,Portulaca oleracea [6],62%
Cc1nn(CC(F)(F)F)c(CSC2=NOC(C)(C)C2)c1I,inhibition at 600 g/ha,Digitaria sanguinalis [1],54%
same,inhibition of growth,Portulaca oleracea [2],81%
same,inhibition at 600 g/ha,Echinochloa crus-galli [3],100%
same,inhibition of growth,Echinochloa crus-galli [4],86%
same,inhibition of growth,Echinochloa crus-galli [5],89%
same,inhibition of growth at 100000 µg/mL,Portulaca oleracea [6],62%
Cc1nn(CC(F)(F)F)c(CSC2=NOC(C)(C)C2)c1Br,inhibition at 600 g/ha,Digitaria sanguinalis [1],74%
same,inhibition of growth,Portulaca oleracea [2],80%
same,inhibition at 600 g/ha,Echinochloa crus-galli [3],82%
same,inhibition of growth,Echinochloa crus-galli [4],86%
same,inhibition of growth,Echinochloa crus-galli [5],88%
same,inhibition of growth at 100000 µg/mL,Portulaca oleracea [6],54%
CCc1cccc(C)c1N(C(=O)CCl)C(C)COC (configuration not stated) [METOLACHOR],Activity,Zea mays [7],0%
same,inhibition at 1404 g/ha,Convolvulus arvensis,47%
same,inhibition at 1404 g/ha,Portulaca oleracea [8],100%
same,inhibition at 1404 g/ha,Eleusine indica [9],99%
same,inhibition at 1404 g/ha,Echinochloa crus-galli [10],100%
same,inhibition at 1404 g/ha,Digitaria sanguinalis [11],95%
same,inhibition (INH),Zea mays [12],2%
same,inhibition (INH),Zea mays [13],2%
same,inhibition at 600 g/ha,Portulaca oleracea [14],60%
same,inhibition at 300 g/ha,Portulaca oleracea [15],57%
same,inhibition at 150 g/ha,Portulaca oleracea [16],36%
same,inhibition at 300 g/ha,Echinochloa crus-galli [17],39%
same,inhibition at 150 g/ha,Echinochloa crus-galli [18],25%
same,inhibition at 300 g/ha,Digitaria sanguinalis [19],76%
same,inhibition at 150 g/ha,Digitaria sanguinalis [20],43%
same,inhibition at 600 g/ha,Eleusine indica [21],97%
same,inhibition at 300 g/ha,Eleusine indica [22],98%
same,inhibition at 150 g/ha,Eleusine indica [23],84%
same,inhibition at 600 g/ha,Digitaria sanguinalis [1],90%
same,inhibition of growth,Portulaca oleracea [2],74%
same,inhibition at 600 g/ha,Echinochloa crus-galli [3],50%
same,inhibition (INH),[24],11%
same,inhibition (INH),[25],9%
same,inhibition (INH),[26],0%
same,inhibition of growth,Echinochloa crus-galli [4],80%
same,inhibition of growth,Echinochloa crus-galli [5],88%
same,inhibition of growth at 100000 µg/mL,Portulaca oleracea [6],62%
Cc1nn(CC(F)(F)F)c(CSC2=NOC(C)(C)C2)c1Cl,inhibition at 600 g/ha,Digitaria sanguinalis [1],54%
same,inhibition of growth,Portulaca oleracea [2],75%
same,inhibition at 600 g/ha,Echinochloa crus-galli [3],81%
same,inhibition of growth,Echinochloa crus-galli [4],89%
same,inhibition of growth,Echinochloa crus-galli [5],88%
same,inhibition of growth at 100000 µg/mL,Portulaca oleracea [6],54%
